Entries after “also recorded” stand apart in the source; their conditions may differ.
What was measured:
[1] = system: FATP5 and FATP2; assay: Inhibition reversibility assay; format: cell-based, human; details: 30 min treatment followed by brief washes with PBS
[2] = target: T1, human FATP5 (Homo sapiens, UniProt Q9Y2P5); format: cell-based; details: for inhibition of FATP5-mediated LCFA uptake: result in words
T1 sequence (Q9Y2P5 1-690): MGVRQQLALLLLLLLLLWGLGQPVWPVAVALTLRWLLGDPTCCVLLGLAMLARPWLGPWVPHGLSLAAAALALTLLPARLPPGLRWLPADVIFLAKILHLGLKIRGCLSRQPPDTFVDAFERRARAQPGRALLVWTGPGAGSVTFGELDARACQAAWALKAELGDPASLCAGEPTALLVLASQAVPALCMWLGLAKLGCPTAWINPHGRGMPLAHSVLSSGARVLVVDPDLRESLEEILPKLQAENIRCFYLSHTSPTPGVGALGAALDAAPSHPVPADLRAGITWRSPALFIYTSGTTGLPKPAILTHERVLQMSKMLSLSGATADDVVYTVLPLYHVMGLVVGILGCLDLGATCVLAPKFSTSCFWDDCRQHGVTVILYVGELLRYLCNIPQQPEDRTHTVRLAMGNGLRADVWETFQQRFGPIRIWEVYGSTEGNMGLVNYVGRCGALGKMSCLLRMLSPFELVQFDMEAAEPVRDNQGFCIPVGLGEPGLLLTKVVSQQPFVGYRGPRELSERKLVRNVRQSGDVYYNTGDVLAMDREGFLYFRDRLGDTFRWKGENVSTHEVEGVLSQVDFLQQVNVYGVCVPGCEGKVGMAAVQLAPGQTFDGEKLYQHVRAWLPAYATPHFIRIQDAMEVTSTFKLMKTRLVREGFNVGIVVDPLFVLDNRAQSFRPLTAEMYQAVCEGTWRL
Outline: (§1)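 HEK-293 cells stably expressing human FATP4, FATP2 or FATP5 were maintained in DMEM/10% FBS with 1 mg/ml G418. Cells were plated at 30,000–50,000/well overnight to 50–70% confluency. They were preincubated 30 min (5% CO2) with test compound, diluted from DMSO stock into HBSS with 20 mM HEPES, 4.5 g/L glucose and 0.1% fatty-acid-free BSA. Compound in quencher mix containing 2 μM C1-BODIPY-C12 was then added. Fluorescence (ex 488/em 515 nm, bottom read) was recorded every 2 min for 2 h, and uptake velocities were derived by linear regression.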

[3] = target: human FATP2 (Homo sapiens, UniProt O14975); format: cell-based; details: for inhibition of FATP2-mediated LCFA uptake: result in words
Outline: as §1

[4] = system: 293 cells; assay: XTT toxicity assay, stable 293 cell lines; format: cell-based, human; details: 48 hours
Outline: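 Stable 293 cells in DMEM/FBS were incubated overnight in 5% CO2. The indicated test compound or DMSO control was added, and after a further 48 h viability was measured with an XTT kit per the manufacturer's instructions.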

[5] = system: primary mouse hepatocytes from C57Bl/6 animals; assay: Quencher based LCFA uptake assay, wild-type mouse primary hepatocytes; format: cell-based
[6] = target: hsFATP4 (Homo sapiens, UniProt Q6P1M0); assay: Quencher-based LCFA uptake assay, FATP4 expressing 293 cells; format: cell-based; details: result in words
hsFATP4, sequence (Q6P1M0 whole entry): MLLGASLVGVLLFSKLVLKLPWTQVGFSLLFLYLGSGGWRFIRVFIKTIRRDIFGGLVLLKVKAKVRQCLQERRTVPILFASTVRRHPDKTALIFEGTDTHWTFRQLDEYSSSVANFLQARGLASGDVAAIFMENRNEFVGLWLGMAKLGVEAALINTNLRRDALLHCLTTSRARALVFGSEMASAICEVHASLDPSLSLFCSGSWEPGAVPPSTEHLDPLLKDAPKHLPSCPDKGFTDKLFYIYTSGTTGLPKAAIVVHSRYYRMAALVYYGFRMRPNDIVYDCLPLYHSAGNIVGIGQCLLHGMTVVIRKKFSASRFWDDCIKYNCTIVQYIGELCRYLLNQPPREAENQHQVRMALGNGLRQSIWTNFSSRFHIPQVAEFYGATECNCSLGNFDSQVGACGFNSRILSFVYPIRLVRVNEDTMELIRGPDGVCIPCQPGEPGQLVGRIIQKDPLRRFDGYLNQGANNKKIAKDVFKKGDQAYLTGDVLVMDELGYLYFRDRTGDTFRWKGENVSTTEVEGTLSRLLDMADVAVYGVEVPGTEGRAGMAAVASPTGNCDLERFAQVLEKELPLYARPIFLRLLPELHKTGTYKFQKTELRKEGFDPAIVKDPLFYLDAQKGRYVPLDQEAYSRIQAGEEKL
Outline: as §1

[7] = system: hepatic TAG content; assay: 7 week bile acid supplemented high-fat diet feeding; format: in vivo, mouse
[8] = system: hepatic LCFA uptake; assay: Non-radioactive in vivo hepatic LCFA uptake assay; parameters: species or system mouse; details: WT mice, acute injection
[9] = system: hepatic triglyceride accumulation; assay: Chronic bile acid injection during high-fat diet; format: in vivo, mouse; details: 3.2 mg/kg s.c. daily, 47 days
Outline: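 Individually housed mice on a high-fat diet (60% calories from fat) received daily s.c. injections of test compound, 3.2 mg/kg in 20 μl DMSO, above the right hip for 47 days. Controls received DMSO vehicle. Mice were fasted 4 h and euthanised with CO2, and injection sites were checked for precipitate. Liver lysates were assayed for protein (BCA) and TAG.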

[10] = system: primary human hepatocytes; assay: FACS-based LCFA uptake assay, primary human hepatocytes; format: cell-based; details: 10 or 100 μM, viable cells
Outline: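 Suspended primary human hepatocytes were pretreated with test compound at 10 or 100 μM in DMEM (37°C, 5% CO2, 30 min). C1-BODIPY-C12 bound to 0.1% BSA was then added to a final 2 μM for 30 min at 37°C. Uptake was stopped on ice, and cells were centrifuged at 4°C and resuspended in cold PBS. Propidium iodide was added, and mean BODIPY fluorescence of 5000 viable PI-negative cells was taken from histogram plots.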

[11] = 0.5mg/g in high fat food, 7 weeks

Row | SMILES | Reversible Inhibition [1] | IC50 [2] [µM] | inhibition of FATP5-mediated LCFA uptake [2] | IC50 [3] [µM] | inhibition of FATP2-mediated LCFA uptake [3] | further results
1 | C[C@H](CCC(=O)O)[C@H]1CC[C@H]2[C@@H]3[C@H](O)C[C@@H]4C[C@H](O)CC[C@]4(C)[C@H]3C[C@H](O)[C@]12C [CA, cholic acid] | complete reversibility and Yes | 31 | specifically inhibited FATP5-mediated LCFA uptake | – | – | –
2 | COc1cc(/C=C2/SC(=S)N(c3cccc(Cl)c3)C2=O)cc(Br)c1O [CB-2, (5E)-5-[(3-bromo-4-hydroxy-5-methoxyphenyl)methylene]-3-(3-chlorophenyl)-2-thioxothiazolidin-4-one, reference compound] | Yes | – | – | 8 | – | –
3 | O=c1cc(-c2ccc([N+](=O)[O-])cc2)nc2c(-c3ccc(Cl)cc3)c(Cc3ccccc3)[nH]n12 [CB-5, 2-benzyl-3-(4-chlorophenyl)-5-(4-nitrophenyl)-1H-pyrazolo[5,1-b]pyrimidin-7-one, reference compound] | No (tox) | 7 | – | 18 | – | toxicity (XTT assay) [4]: marked cytotoxicity
4 | Oc1c(C2=NCCNC(C(F)(F)F)=C2)ccc2ccccc12 [CB-6, 2-[7-(trifluoromethyl)-2,3-dihydro-1H-1,4-diazepin-5-yl]naphthalen-1-ol, reference compound] | irreversible and No | 38 | – | 12 | – | –
5 | C[C@H](CCC(=O)O)[C@H]1CC[C@H]2[C@@H]3[C@H](O)C[C@@H]4C[C@H](O)CC[C@]4(C)[C@H]3CC[C@]12C [CDCA, chenodeoxycholic acid] | complete reversibility and Yes | 10 | specifically inhibited FATP5-mediated LCFA uptake | – | – | –
6 | C[C@H](CCC(=O)O)[C@H]1CC[C@H]2[C@@H]3CC[C@@H]4C[C@H](O)CC[C@]4(C)[C@H]3CC[C@]12C [LCA, lithocholic acid] | – | – | no inhibition | – | no inhibition | inhibition of LCFA uptake by primary mouse hepatocytes [5]: no inhibition; inhibition of FATP4 LCFA uptake [6]: neither DCA, UDCA, nor LCA inhibited; also recorded: No inhibition; body weight [7, 11]: Neither DCA nor LCA feeding resulted in changes; caloric output over a 36h period [7, 11]: Neither DCA nor LCA feeding resulted in changes; food intake [7, 11]: Neither DCA nor LCA feeding resulted in changes; respiratory rate [7, 11]: Neither DCA nor LCA feeding resulted in changes; effect on liver TAG content ([7]; result in words, LCA in high-fat diet model): had no effect; effect on in vivo hepatic LCFA uptake [8]: had no effect; body weight [9]: nor did it affect food consumption or body weight; food consumption [9]: nor did it affect food consumption or body weight; respiration [9]: neither triggered an increase in respiration
7 | C[C@H](CCC(=O)NCCS(=O)(=O)O)[C@H]1CC[C@H]2[C@@H]3CC[C@@H]4C[C@H](O)CC[C@]4(C)[C@H]3C[C@H](O)[C@]12C [TDCA, taurodeoxycholic acid] | – | – | inhibited neither FATP2 nor FATP5 | – | inhibited neither FATP2 nor FATP5 | –
8 | CC(CCC[C@@H](C)[C@H]1CC[C@H]2[C@@H]3[C@H](O)C[C@@H]4C[C@H](O)CC[C@]4(C)[C@H]3C[C@H](O)[C@]12C)C(=O)O (stereo partly drawn) [THCA, 3a,7a,12a-Trihydroxy-5β-cholestanoic acid] | – | – | weak inhibition | – | no inhibition | –
9 | C[C@H](CCC(=O)NCCS(=O)(=O)O)[C@H]1CC[C@H]2[C@@H]3[C@@H](O)C[C@@H]4C[C@H](O)CC[C@]4(C)[C@H]3CC[C@]12C [TUDCA, tauroursodeoxycholic acid] | – | – | did not inhibit | – | did not inhibit | inhibition of LCFA uptake by primary human hepatocytes [10]: but not TUDCA
10 | C[C@H](CCC(=O)O)[C@H]1CC[C@H]2[C@@H]3[C@H](O)[C@@H](O)[C@@H]4C[C@H](O)CC[C@]4(C)[C@H]3CC[C@]12C [alpha-muricholic acid] | – | – | no effect on LCFA uptake | – | – | –

From publication PMC3445775 (Hepatology (Baltimore, Md.), 2012)
